High-throughput results (PubChem)
NOD2-RIPK2 inh = NOD2-RIPK2 protein interaction inhibition; inhibition, % at 4.98 µM; CHO BLA complementation NOD2-RIPK2, CCF4 ratio; O43353; 0.38% of 360,000 active; in the data active = inhibition above about 21%
TLR4 MyD88 comp = TLR4-MyD88 interaction inhibition in cells; HeLa CL3-4 TLR4/MyD88 BLA complementation, FRET ratio; AID 861; 0.18% of 200,000 active; O00206+Q99836; inhibition, % at 8.4 µM; in the data active = inhibition above about 25%
Target sequence (O00206 whole entry, looked up): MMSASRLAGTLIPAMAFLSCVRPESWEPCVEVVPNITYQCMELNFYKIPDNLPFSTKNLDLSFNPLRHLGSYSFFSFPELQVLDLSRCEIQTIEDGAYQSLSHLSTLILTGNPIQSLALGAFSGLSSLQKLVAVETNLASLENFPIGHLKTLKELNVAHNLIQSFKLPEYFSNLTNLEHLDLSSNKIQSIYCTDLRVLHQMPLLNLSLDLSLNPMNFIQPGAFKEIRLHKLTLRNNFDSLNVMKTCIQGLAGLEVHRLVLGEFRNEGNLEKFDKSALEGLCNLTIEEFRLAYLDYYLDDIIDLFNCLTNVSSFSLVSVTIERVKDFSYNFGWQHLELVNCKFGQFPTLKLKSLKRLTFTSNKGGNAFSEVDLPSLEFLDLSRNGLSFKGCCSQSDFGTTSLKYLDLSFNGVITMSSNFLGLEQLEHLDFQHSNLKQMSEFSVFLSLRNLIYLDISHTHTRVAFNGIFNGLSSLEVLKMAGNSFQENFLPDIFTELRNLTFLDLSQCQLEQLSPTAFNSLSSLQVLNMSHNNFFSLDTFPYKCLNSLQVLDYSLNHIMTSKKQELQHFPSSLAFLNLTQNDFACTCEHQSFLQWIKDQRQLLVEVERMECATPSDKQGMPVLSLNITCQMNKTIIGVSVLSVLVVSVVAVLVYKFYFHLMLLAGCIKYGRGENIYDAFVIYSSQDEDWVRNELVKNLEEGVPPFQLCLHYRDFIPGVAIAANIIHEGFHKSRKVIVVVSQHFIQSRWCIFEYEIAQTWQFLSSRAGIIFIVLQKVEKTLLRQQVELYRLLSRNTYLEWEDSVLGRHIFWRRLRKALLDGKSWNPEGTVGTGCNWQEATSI
Target sequence (Q99836 whole entry, looked up): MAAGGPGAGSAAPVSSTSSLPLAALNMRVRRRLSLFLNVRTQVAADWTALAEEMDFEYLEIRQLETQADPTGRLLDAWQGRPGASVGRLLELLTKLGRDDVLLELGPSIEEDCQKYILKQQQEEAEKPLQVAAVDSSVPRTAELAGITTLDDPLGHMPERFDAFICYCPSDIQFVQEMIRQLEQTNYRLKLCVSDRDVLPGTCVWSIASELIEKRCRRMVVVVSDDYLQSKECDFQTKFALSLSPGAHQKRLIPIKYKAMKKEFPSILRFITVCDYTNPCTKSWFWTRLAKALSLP
MC4R antag cAMP = blocks human MC4R cAMP signaling; 0.48% of 360,000 active; P32245; MC4R-expressing cells, MTII-stimulated cAMP, LANCE TR-FRET; inhibition, % at 6.5 µM;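 active = inhibition above its plate's cutoff, the mean of tested wells on that plate plus 3 SD, cut at about 29% in these data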
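System: U2OS cells stably expressing human melanocortin 4 receptor (MC4R). Reagent: Melanotan II challenge after compound preincubation. Doses: 6.5 µM. Times: 30-min compound, 1-h challenge, 1-h detection, room temperature. Measured by: TR-FRET with Eu-cAMP and labeled anti-cAMP, 671 nm. Replicates: singlicate.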
TLR9-MyD88 block = TLR9-MyD88 interaction inhibition | Q9NR96+Q99836 | CHO BLA complementation TLR9-MyD88, CCF4 FRET ratio | inhibition, % at 4.98 µM | 0.21% of 340,000 active;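 active = inhibition above the mean over all tested compounds plus 3 SD, cut at about 21% in these data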
beta cell repl = induces beta-cell replication in MIN6 cells. MIN6 cells proliferation, ATPlite luminescence, 48 h; cells starved in 0.2% serum; 100% = growth in 10% serum. proliferation, % at 10 µM. 0.29% of 330,000 active;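 active = compounds whose signal lies at least 3.5 SD above the mean of all wells on their plate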
MC4R barr agon = agonists of human melanocortin 4 receptor (MC4R) beta-arrestin. P32245. U2OS MC4R beta-arrestin complementation, luminescence; percent of melanotan II response, DMSO zero. activation, % at 8.9 µM. 0.98% of 360,000 active;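 active = activation above a per-plate cutoff, the mean activation of sample wells on that plate plus 3 SD, cut at about 8% in these data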
cAMP nonselect = U2OS forskolin cAMP inhibition counter-screen; shares compounds with MC4R antag cAMP; parental U2OS, LANCE TR-FRET; inhibition, % at 6.5 µM; 26% of 1,600 active; AID 602193;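 active = mean inhibition over triplicates above the low-control well mean plus 3 SD, set per campaign, cut at about 13% in these data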;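 also: signal is single emission at 671 nm which falls as cellular cAMP rises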
MC4R cAMP antag = human MC4R cAMP antagonism confirmation; shares compounds with MC4R antag cAMP; MC4R-expressing cells, MTII-stimulated cAMP, TR-FRET; inhibition, % at 6.5 µM; 27% of 1,600 active; in the data active = inhibition above about 29%
Hits are given with their value; n = inactive; x = no result given; ! = a repeat was not active. Only some compounds are listed: those with a hit (about 2.1% of all), similar ones and a draw of the others.

SMILES	NOD2-RIPK2 inh	TLR4 MyD88 comp	MC4R antag cAMP	TLR9-MyD88 block	beta cell repl	MC4R barr agon	cAMP nonselect	MC4R cAMP antag
C=CCSc1nc2c(N)ncnc2n1C1OC(CO)C(O)C1O (centres undefined)	n	x	31	n	x	n	n	n
O=C(c1ccccc1)N1CCN(C(=S)NCc2ccco2)CC1	n	n	n	n	n	n	x	x
CN(C)S(=O)(=O)c1ccc(NC(=O)CSc2nnc(-c3ccco3)n2N)cc1	n	x	n	n	n	n	x	x
COc1ccc(O)c(-c2nc(N)nc(N)n2)c1	n	x	n	n	n	n	x	x
CC(C)N1CCCC(C)(C(=O)Nc2nc3ccccc3n2C)C1 (centres undefined)	n	x	n	x	x	n	x	x
COc1cccc(C(C(=O)NCc2ccccc2)N2CCN(c3cccc(C)c3C)CC2)c1OC (centres undefined)	n	x	x	x	x	x	x	x
Cc1c(Cc2ccccc2)sc(/N=C/c2ccc3ccccc3c2)c1C(N)=O	n	n	n	n	x	n	x	x
Cc1ccc(-c2cc3ccccc3nc2N2CCOCC2)cc1	n	n	34	x	n	n	n	n
O=C(COC(=O)c1ccc[nH]c1=O)Nc1ccc(N2CCCCC2)cc1	n	x	n	n	n	n	x	x
CO/N=C/c1ccc(Sc2ccc(C)cc2)c([N+](=O)[O-])c1	n	n	29	n	n	n	n	n
COc1ccc(Cc2nc3ccc(C(=O)N(C)CCCN4CCOCC4)cc3o2)cc1	n	x	n	n	n	n	x	x
CCOC(=O)C(=CNc1cccnc1Oc1ccc(C)c2c1CCC2)C(=O)OCC	n	x	n	n	n	n	x	x
O=C(Nc1cccc(-c2csc(Nc3cccc(C(F)(F)F)c3)n2)c1)c1ccccc1	n	x	42	n	n	n	n	n
CCCCNc1c(-c2cccc(-c3ccc(OC)cc3)c2)nc2ccc(C)cn12	n	x	40	n	n	n	15	41
Cc1noc(C)c1S(=O)(=O)Nc1ccc2c(c1)C(=O)N([C@H](C)CO)C[C@H](C)[C@H](CN(C)S(=O)(=O)c1ccc(Cl)cc1)OCCCC[C@@H](C)O2	n	x	x	x	x	x	x	x
CCCn1c(C)cc(C(=O)COC(=O)c2ccc[nH]c2=O)c1C	n	n	n	n	n	n	x	x
O=C(O)c1cnn(-c2nc(-c3ccc(Cl)c(Cl)c3)cs2)c1C(F)(F)F	n	x	52.0	n	n	n	n	n
COc1ccc(-c2cc(C(=O)Nc3cc(OC)cc(C(=O)Nc4cccc(C(F)(F)F)c4)c3)[nH]n2)cc1	n	x	31!	n	n	n	n	n
Cc1ccc(CC2C(=O)N(c3ccccc3)C(=O)C2C)cc1 (centres undefined)	n	x	32	n	n	n	n	n
CC(C)CCOc1ccc(/C=C2\CCn3c2nc2cc(C(=O)O)ccc2c3=O)cc1	n	n	32	n	x	n	n	n
CC(C)(C)NC(=O)C(c1ccc(C#N)cc1)n1c(=O)c(-c2ccccc2)nc2ccccc21 (centres undefined)	n	x	x	x	x	x	x	x
O=C(OC1CCOC1=O)C1CCN(S(=O)(=O)c2ccccc2)CC1 (centres undefined)	n	x	35	n	n	n	18	43
O=C(Nc1ccccc1)Nc1ccc2ccccc2c1	n	x	n	n	n	n	x	x
c1ccc(C(c2ccccn2)c2ccccn2)cc1	n	n	n	n	n	n	x	x
Cc1cccc2cc3c(N)c(C(=O)Nc4ccc(N5CCOCC5)cc4)sc3nc12	n	n	n	n	n	n	x	x
S=c1[nH]c(-c2ccccc2)cn1/N=C/c1cccc2ccccc12	n	n	29	n	n	n	n	n
COCC(C)NC(=O)c1cc(OC)cc(OC)c1 (centres undefined)	n	n	36	n	n	n	n	n
OCCCNC(=S)Nc1ccc2nccnc2c1	n	n	n	n	n	n	x	x
